Tests used:
[1] = test system: gp100-reactive T cells with EL-4 thymoma cells; assay: Recognition of peptide-pulsed EL-4 at limiting concentrations, IFN-γ ELISA; type: cell-based; conditions: human versus mouse epitope
H-2D^b = H-2D^b (Mus musculus, UniProt P01899); assay: MHC class I stabilization assay on RMA/S cells; type: binding
Method in brief: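 RMA/S cells (TAP-deficient, H-2b) preincubated 24 h at room temperature, then pulsed with peptides across a concentration range, with control peptides, at room temperature (25°C). Next, 4 h at 37°C to allow turnover of empty class I. Stained with FITC anti-H-2Db mAb KH95 for 1 h at 4°C and analysed by flow cytometry. Expressed as percentage of maximal stabilization at 100 μM.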

Sequence of H-2D^b (P01899 whole entry, looked up): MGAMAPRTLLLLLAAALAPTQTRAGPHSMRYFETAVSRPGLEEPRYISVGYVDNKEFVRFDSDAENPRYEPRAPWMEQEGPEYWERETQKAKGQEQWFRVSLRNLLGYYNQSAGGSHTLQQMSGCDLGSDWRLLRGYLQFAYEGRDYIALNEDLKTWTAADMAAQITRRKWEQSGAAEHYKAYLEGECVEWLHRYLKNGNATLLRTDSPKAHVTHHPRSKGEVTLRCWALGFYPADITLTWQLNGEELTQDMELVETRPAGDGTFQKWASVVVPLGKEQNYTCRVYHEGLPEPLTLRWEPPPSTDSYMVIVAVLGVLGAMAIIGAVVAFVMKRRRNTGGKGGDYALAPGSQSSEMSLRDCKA

affinity for H-2D^b (H-2D^b; compared with mgp100_25–33, Fig. 6): dramatically increased affinity
increase in ability to stabilize “empty” D^b on RMA-S cells (H-2D^b; human versus mouse epitope): 2 log
Sequence: KVPRNQDWL [hgp100_25–33]
increase in ability to trigger interferon γ release by T cells [1]: 3 log

— article PMC2212458 (The Journal of Experimental Medicine, 1998)
